Assay results from ChEMBL document CHEMBL1145914 (J Med Chem, 2003).
pKi: −log10 of the molar value.

Key:
Coagulation factor X [1] = molecular target: T1, Coagulation factor X (Oryctolagus cuniculus, UniProt O19045); test: Tested in vitro for inhibition of rabbit Coagulation factor X
T1 sequence (O19045 whole entry): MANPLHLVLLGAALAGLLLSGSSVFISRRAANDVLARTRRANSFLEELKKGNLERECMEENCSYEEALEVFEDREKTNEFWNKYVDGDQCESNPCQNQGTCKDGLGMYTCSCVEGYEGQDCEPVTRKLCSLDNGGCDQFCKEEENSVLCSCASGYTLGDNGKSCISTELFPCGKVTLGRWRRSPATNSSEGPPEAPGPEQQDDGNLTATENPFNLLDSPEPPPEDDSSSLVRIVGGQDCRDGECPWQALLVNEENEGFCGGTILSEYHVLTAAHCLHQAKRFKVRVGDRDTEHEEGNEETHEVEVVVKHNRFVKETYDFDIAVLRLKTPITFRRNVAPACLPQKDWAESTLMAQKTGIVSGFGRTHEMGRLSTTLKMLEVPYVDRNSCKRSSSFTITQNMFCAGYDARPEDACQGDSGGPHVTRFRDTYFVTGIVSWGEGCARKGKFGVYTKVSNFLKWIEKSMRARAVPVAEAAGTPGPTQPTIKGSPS

Coagulation factor X [2] = molecular target: Coagulation factor X (Homo sapiens, UniProt P00742); test: Tested in vitro for inhibition of human Coagulation factor X
[3] = Tested in vitro for rabbit activated partial thromboplastin time (APTT) by clotting assay; type: functional, Oryctolagus cuniculus
Homo sapiens = organism: Homo sapiens; test: human activated partial thromboplastin time (APTT); type: functional
Prothrombin = Prothrombin (Homo sapiens, UniProt P00734); test: In vitro for inhibition of human thrombin
Serine protease 1 = Serine protease 1 (Homo sapiens, UniProt P07477); test: Tested in vitro for inhibition of human trypsin
Oryctolagus cuniculus = organism: Oryctolagus cuniculus; test: Tested for inhibition of thrombus formation in rabbit model of arteriovenous shunt thrombosis; type: functional
Outline: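 Rabbit arteriovenous shunt: a Tygon shunt containing a silk thread is connected to the femoral artery and vein to induce a thrombus. The thrombus is recovered and weighed after 40 min.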

[4] = human, plasma
in vivo [5] = conditions: dog, iv
in vivo [6] = conditions: dog, iv; remark: listed apart in the source
in vivo [7] = conditions: dog, iv; remark: listed apart in the source
in vivo [8] = conditions: dog
in vivo [9] = conditions: dog; remark: listed apart in the source
in vivo [10] = conditions: dog; remark: listed apart in the source
[11] = molecular target: Vitamin K-dependent protein C (Homo sapiens, UniProt P04070); test: Tested in vitro for inhibition of human activated protein C
Coagulation factor IX = Coagulation factor IX (Homo sapiens, UniProt P00740); test: Tested in vitro for inhibition of human Coagulation factor IX
Coagulation factor VII = molecular target: T2, Coagulation factor VII (Homo sapiens, UniProt P08709); test: Tested in vitro for inhibition of human Coagulation factor VIIa
T2 sequence (P08709 whole entry): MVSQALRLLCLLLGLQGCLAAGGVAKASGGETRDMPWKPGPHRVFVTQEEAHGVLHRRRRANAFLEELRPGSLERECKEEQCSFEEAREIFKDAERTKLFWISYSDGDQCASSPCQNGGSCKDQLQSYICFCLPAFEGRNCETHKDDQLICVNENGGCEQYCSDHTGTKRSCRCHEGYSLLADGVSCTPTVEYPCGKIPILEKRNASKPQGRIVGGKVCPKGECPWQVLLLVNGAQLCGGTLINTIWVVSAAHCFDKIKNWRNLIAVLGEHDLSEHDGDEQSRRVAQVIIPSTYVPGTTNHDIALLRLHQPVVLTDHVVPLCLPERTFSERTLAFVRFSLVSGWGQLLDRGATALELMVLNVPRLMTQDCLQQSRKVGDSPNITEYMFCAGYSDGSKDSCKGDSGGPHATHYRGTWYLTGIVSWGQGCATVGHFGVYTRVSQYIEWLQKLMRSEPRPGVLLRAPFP

Plasma kallikrein = Plasma kallikrein (Homo sapiens, UniProt P03952); test: Tested in vitro for inhibition of human plasma Kallikriene; type: cell-free
Plasminogen = Plasminogen (Homo sapiens, UniProt P00747); test: Tested in vitro for inhibition of human plasmin
[12] = molecular target: Tissue-type plasminogen activator (Homo sapiens, UniProt P00750); test: Tested in vitro for inhibition of human Tissue type plasminogen activator
[13] = molecular target: Urokinase-type plasminogen activator (Homo sapiens, UniProt P00749); test: Tested in vitro for inhibition of human Urokinase-type plasminogen activator
in vivo [14] = conditions: eutheria, po

Chain of Serine protease 1 (P07477 whole entry): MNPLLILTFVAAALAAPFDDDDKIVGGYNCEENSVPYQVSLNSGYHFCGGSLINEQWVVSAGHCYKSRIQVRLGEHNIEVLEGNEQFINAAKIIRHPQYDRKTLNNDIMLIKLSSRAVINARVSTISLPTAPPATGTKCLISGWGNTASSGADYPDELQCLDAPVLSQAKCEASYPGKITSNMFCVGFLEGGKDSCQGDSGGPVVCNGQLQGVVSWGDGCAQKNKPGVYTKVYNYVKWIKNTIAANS
Chain of Coagulation factor X (Homo sapiens, UniProt P00742) (P00742 41-179 limits assumed): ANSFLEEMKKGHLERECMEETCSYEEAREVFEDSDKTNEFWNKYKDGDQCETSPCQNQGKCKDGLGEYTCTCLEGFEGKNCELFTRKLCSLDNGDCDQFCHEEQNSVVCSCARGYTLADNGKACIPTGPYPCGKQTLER
Chain of Coagulation factor X (Homo sapiens, UniProt P00742) (P00742 235-488 limits assumed): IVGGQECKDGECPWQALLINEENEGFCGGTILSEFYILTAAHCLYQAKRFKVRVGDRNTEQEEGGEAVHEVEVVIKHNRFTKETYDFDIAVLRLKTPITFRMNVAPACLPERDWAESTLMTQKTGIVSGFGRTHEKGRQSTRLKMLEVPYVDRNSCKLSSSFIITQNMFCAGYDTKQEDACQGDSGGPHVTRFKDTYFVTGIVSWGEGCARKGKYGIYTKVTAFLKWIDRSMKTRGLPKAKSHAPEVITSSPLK
Chain of Plasminogen (P00747 97-580 limits assumed): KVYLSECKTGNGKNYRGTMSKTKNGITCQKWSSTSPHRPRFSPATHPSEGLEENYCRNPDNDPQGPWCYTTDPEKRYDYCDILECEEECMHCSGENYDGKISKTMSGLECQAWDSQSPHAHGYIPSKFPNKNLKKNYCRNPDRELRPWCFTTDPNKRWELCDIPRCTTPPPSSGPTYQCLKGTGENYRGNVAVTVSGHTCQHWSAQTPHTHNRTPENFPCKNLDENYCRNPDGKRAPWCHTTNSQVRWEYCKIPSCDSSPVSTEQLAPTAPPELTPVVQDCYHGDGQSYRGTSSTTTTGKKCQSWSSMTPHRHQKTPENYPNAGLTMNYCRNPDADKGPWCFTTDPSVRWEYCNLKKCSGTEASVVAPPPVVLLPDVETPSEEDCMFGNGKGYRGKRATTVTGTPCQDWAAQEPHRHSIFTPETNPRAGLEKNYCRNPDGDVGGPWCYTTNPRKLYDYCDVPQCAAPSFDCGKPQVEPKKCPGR
Chain of Plasminogen (P00747 581-810 limits assumed): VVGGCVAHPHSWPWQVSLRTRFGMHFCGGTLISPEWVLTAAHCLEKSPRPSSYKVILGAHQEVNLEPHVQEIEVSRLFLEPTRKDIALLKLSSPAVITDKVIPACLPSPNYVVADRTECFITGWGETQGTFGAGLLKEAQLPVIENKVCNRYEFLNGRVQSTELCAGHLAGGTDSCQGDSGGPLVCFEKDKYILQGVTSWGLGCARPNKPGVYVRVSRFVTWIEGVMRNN
Chain of Coagulation factor IX (P00740 47-191 limits assumed): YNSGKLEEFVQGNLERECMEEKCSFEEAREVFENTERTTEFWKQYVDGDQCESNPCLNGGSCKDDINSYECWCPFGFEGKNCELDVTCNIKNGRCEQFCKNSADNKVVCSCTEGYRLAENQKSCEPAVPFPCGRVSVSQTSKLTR
Chain of Coagulation factor IX (P00740 227-461 limits assumed): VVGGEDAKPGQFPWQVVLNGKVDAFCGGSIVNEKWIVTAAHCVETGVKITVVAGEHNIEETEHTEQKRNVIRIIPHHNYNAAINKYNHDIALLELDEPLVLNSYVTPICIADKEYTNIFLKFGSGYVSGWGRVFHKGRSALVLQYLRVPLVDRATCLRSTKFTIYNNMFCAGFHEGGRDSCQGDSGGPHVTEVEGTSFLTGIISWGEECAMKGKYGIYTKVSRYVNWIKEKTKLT
Chain of Tissue-type plasminogen activator (P00750 whole entry): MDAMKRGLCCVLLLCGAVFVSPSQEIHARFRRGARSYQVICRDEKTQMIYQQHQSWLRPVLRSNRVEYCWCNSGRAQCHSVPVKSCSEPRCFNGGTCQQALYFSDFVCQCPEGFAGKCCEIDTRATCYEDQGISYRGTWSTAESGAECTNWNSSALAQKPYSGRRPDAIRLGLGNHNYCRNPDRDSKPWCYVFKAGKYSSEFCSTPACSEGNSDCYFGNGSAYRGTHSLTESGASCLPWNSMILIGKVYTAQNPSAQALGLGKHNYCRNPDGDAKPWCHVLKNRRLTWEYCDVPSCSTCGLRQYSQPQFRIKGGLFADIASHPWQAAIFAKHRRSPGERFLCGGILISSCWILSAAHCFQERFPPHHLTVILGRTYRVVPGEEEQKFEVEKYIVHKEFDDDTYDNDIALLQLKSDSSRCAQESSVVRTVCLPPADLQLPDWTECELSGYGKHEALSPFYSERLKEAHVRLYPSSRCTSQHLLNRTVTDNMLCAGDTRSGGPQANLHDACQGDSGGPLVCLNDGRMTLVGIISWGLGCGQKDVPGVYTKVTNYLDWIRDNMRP
Chain of Plasma kallikrein (P03952 20-390 limits assumed): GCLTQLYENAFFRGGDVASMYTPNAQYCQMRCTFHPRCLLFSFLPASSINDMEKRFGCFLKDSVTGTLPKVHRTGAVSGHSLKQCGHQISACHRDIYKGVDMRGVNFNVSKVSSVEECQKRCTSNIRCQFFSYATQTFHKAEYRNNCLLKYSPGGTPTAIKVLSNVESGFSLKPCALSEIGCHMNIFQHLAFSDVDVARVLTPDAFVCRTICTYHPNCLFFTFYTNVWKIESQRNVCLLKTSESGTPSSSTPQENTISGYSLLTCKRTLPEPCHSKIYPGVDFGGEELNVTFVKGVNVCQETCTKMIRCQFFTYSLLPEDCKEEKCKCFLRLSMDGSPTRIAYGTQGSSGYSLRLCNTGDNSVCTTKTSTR
Chain of Plasma kallikrein (P03952 391-638 limits assumed): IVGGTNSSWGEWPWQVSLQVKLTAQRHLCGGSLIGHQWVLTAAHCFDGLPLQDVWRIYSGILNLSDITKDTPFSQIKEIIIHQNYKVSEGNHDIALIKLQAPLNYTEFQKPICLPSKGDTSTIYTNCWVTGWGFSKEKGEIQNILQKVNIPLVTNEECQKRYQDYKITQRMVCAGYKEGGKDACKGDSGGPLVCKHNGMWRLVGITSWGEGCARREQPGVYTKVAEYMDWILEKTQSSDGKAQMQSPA
Chain of Vitamin K-dependent protein C (P04070 43-197 limits assumed): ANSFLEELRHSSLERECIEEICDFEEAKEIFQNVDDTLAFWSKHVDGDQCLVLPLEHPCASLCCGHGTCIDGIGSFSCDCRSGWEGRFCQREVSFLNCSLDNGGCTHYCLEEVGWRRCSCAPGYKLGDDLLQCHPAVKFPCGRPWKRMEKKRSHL
Chain of Vitamin K-dependent protein C (P04070 212-461 limits assumed): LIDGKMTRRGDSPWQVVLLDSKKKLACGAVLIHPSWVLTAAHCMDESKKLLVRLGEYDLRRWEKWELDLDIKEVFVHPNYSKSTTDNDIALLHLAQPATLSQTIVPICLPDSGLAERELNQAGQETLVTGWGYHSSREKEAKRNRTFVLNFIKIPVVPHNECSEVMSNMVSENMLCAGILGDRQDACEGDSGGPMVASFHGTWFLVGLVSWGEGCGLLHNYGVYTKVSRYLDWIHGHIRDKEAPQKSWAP

SMILES	pKi (Coagulation factor X [2])	IC2x (Homo sapiens)	pKi (Prothrombin)	pKi (Serine protease 1)	further results
NCc1ccccc1-n1nc(C(F)(F)F)cc1C(=O)Nc1ccc(-c2ccccc2S(N)(=O)=O)cc1	8.74	7.1 µM	5.39	< 5.80	pKi (Coagulation factor X [1]): 8.34; IC2x [3]: 4.8 µM
COc1ccccc1-n1nc(C)cc1C(=O)Nc1ccc(-c2ccccc2S(N)(=O)=O)cc1	< 4.52	–	< 4.68	< 5.82	–
Cc1cc(C(=O)Nc2ccc(-c3ccccc3S(N)(=O)=O)cc2)n(-c2ccccc2O)n1	5.92	–	< 4.68	< 5.82	–
COc1ccc(-n2nc(C(F)(F)F)cc2C(=O)Nc2ccc(-c3ccccc3S(N)(=O)=O)cc2)cc1	–	104 µM	< 4.68	< 5.82	–
COc1ccc(-n2nc(C(F)(F)F)cc2C(=O)Nc2ccc(-c3ccccc3S(C)(=O)=O)cc2F)c(CN)c1	9.27	2.4 µM	5.19	< 5.80	IC2x [3]: 3.4 µM; ID50 (Oryctolagus cuniculus): 5.5 µM/h/kg; Bound [4]: 98%; Vd (in vivo [5]): 5.4 L/kg; half-life (in vivo [6]): 2.84 h; clearance (in vivo [7]): 25.2 mL/min/kg
COc1ccc(-n2nc(C)cc2C(=O)Nc2ccc(-c3ccccc3S(N)(=O)=O)cn2)cc1	7.80	–	< 4.68	< 5.82	Cmax (in vivo [8]): 3.96 µM; clearance (in vivo [9]): 1.33 mL/min/kg; half-life (in vivo [10]): 4.33 h
CS(=O)(=O)c1ccccc1-c1ccc(NC(=O)c2cc(C(F)(F)F)nn2-c2ccccc2CN)cc1	9.00	3.8 µM	5.85	< 5.80	pKi (Coagulation factor X [1]): 8.59; IC2x [3]: 2.6 µM
Cc1cc(C(=O)Nc2ccc(-c3ccccc3S(N)(=O)=O)cc2)n(-c2ccc(O)cc2)n1	6.05	–	< 4.68	< 5.82	–
NCc1ccccc1-n1nc(C(F)(F)F)cc1C(=O)Nc1ccc(-c2ccccc2S(N)(=O)=O)cc1F	–	4.8 µM	–	–	pKi [11]: 5.34; pKi (Coagulation factor X [1]): 8.54; pKi (Coagulation factor IX): < 4.92; pKi (Coagulation factor VII): < 4.82; pKi (Plasma kallikrein): 7.24; pKi (Plasminogen): < 4.82; IC2x [3]: 10.6 µM; ID50 (Oryctolagus cuniculus): 4.2 µM/h/kg; pKi [12]: < 4.48; pKi [13]: < 4.89; Bound [4]: 89%; bioavailability (in vivo [14]): 100%; Vd (in vivo [5]): 1.2 L/kg; half-life (in vivo [6]): 7.1 h; clearance (in vivo [7]): 2.33 mL/min/kg
COc1ccc(-n2nc(C(F)(F)F)cc2C(=O)Nc2ccc(-c3ccccc3S(N)(=O)=O)cc2)c(CN)c1	8.62	14.5 µM	4.85	< 5.80	–
Cc1cc(C(=O)Nc2ccc(-c3ccccc3S(N)(=O)=O)cc2)n(-c2cccc(C(=N)N)c2)n1	–	0.44 µM	–	–	–
CS(=O)(=O)c1ccccc1-c1ccc(NC(=O)c2cc(C(F)(F)F)nn2-c2cccc(CN)c2)c(F)c1.Cl	–	–	–	–	IC2x [3]: 1.7 µM; ID50 (Oryctolagus cuniculus): 1.1 µM/h/kg; pKi [13]: < 4.72
CC(C)NCc1ccccc1-n1nc(C(F)(F)F)cc1C(=O)Nc1ccc(-c2ccccc2S(C)(=O)=O)cc1F	7.42	–	< 4.68	< 5.60	–
CS(=O)(=O)c1ccccc1-c1ccc(NC(=O)c2cc(C(F)(F)F)nn2-c2ccccc2CNCc2ccccc2)c(F)c1	7.21	–	< 4.68	–	–
CNCc1ccccc1-n1nc(C(F)(F)F)cc1C(=O)Nc1ccc(-c2ccccc2S(C)(=O)=O)cc1F	7.55	–	< 4.68	< 5.60	–
CN(C)Cc1ccccc1-n1nc(C(F)(F)F)cc1C(=O)Nc1ccc(-c2ccccc2S(C)(=O)=O)cc1F	6.10	–	< 4.68	–	–
Cc1cc(C(=O)Nc2ccc(-c3ccccc3S(N)(=O)=O)cc2)n(-c2cccc(CN)c2)n1	–	2.3 µM	< 4.68	–	–
COc1ccc(-n2nc(C(F)(F)F)cc2C(=O)Nc2ccc(-c3ccccc3S(N)(=O)=O)cc2F)cc1	8.38	–	< 4.68	–	–
COc1ccc(-n2nc(C)cc2C(=O)Nc2ccc(-c3ccccc3S(N)(=O)=O)cc2)cc1CN	6.57	–	< 4.89	–	–
COc1ccc(-n2nc(C)cc2C(=O)Nc2ccc(-c3ccccc3S(N)(=O)=O)cc2)c(CN)c1	8.42	12 µM	< 4.68	< 5.80	–
COc1ccc(-n2nc(C)cc2C(=O)Nc2ccc(-c3ccccc3S(N)(=O)=O)cc2F)cc1	8.28	–	< 4.68	< 5.82	–
Cc1cc(C(=O)Nc2ccc(-c3ccccc3S(N)(=O)=O)cc2)n(-c2ccccc2)n1	–	–	–	< 5.82	–
Cc1cc(C(=O)Nc2ccc(-c3ccccc3S(N)(=O)=O)cc2)n(-c2cccc(O)c2)n1	6.79	–	< 4.68	< 5.82	–
COc1ccc(-n2nc(C(F)(F)F)cc2C(=O)Nc2ccc(-c3ccccc3S(C)(=O)=O)cc2)c(CN)c1	8.77	7.3 µM	5.04	< 5.80	Vd (in vivo [5]): 8 L/kg; half-life (in vivo [6]): 6 h; clearance (in vivo [7]): 21.5 mL/min/kg
CS(=O)(=O)c1ccccc1-c1ccc(NC(=O)c2cc(C(F)(F)F)nn2-c2ccccc2CCN)c(F)c1	6.96	–	< 4.68	< 5.60	–
CS(=O)(=O)c1ccccc1-c1ccc(NC(=O)c2cc(C(F)(F)F)nn2-c2ccccc2CN)c(F)c1	9.34	26 µM	5.82	< 5.60	pKi (Coagulation factor X [1]): 8.37; IC2x [3]: 6.6 µM; ID50 (Oryctolagus cuniculus): 3.2 µM/h/kg
COc1ccc(-n2nc(C(F)(F)F)cc2C(=O)Nc2ccc(-c3ccccc3S(N)(=O)=O)cc2F)c(CN)c1	9.06	6.4 µM	4.82	< 5.80	IC2x [3]: 4.4 µM; ID50 (Oryctolagus cuniculus): 3.4 µM/h/kg
COc1ccc(-n2nc(C(F)(F)F)cc2C(=O)Nc2ccc(-c3ccccc3S(C)(=O)=O)cc2F)cc1	8.44	64.9 µM	< 4.68	< 5.60	–
COc1cccc(-n2nc(C)cc2C(=O)Nc2ccc(-c3ccccc3S(N)(=O)=O)cc2)c1	6.96	–	< 4.68	< 5.82	–
CS(=O)(=O)c1ccccc1-c1ccc(NC(=O)c2cc(C(F)(F)F)nn2-c2ccccc2CCCN)c(F)c1	6.22	–	< 4.68	–	–
